In ChEMBL document CHEMBL1772950, “Solid phase synthesis and biological activity of tuftsin conjugates” (J Med Chem, 2011):
Calls of active or inactive are those of the source. The calls are words filed in the database; no cut-off is given here. Residues, ends and D or L forms follow the SMILES beside them. *: point of attachment. Acridin9yl(1-NO2,4-Me) = Cc1ccc([N+](=O)[O-])c2c(*)c3ccccc3nc12; X1 = O=C(c1ccc([N+](=O)[O-])c2c(=O)c3ccccc3[nH]c12)*; Acridone(4-CO) = O=C(c1cccc2c(=O)c3ccccc3[nH]c12)*; X2 = O=[N+]([O-])c1cccc2nc3ccccc3c(*)c12; Ahx = NCCCCCC(=O)O; GABA = NCCCC(=O)O; βAla = NCCC(=O)O

Key:
A549 [1] = experiment: Anticancer activity against human A549 cells assessed as cell viability by MTT assay; assay type: functional, cell-based
Summary of the method: (§1)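 Cells kept in RPMI 1640 with 10% FBS, 2 mM L-glutamine, penicillin/streptomycin, 37 °C, 5% CO2. Exponentially growing cells exposed continuously to a range of concentrations (10 mM DMSO stocks) for three to four generation times. MTT added for 4 h at 37 °C; formazan read on plate reader. IC50 taken from survival–dose curves versus untreated controls. At least two independent experiments, each in duplicate.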

HL-60 [2] = experiment: Anticancer activity against human HL60 cells assessed as cell viability by MTT assay; assay type: functional, cell-based; summary of the method: as §1
HL-60 [3] = experiment: Cell cycle arrest in human HL60 cells assessed as accumulation at early S phase after 72 hrs by flow cytometry; assay type: functional, cell-based
HL-60 [4] = experiment: Induction apoptosis in human HL60 cells assessed as change in nuclear morphology at 25 uM after 24 to 72 hrs by fluorescence microscopy; assay type: functional, cell-based
A549 [5] = experiment: Cell cycle arrest in human A549 cells assessed as accumulation at G2 phase after 72 hrs by flow cytometry; assay type: functional, cell-based
HL-60 [6] = experiment: Cell cycle arrest in human HL60 cells assessed as accumulation at G2 phase after 24 hrs by flow cytometry; assay type: functional, cell-based
A549 [7] = experiment: Cell cycle arrest in human A549 cells assessed as accumulation at M phase after 72 hrs by flow cytometry; assay type: functional, cell-based
HL-60 [8] = experiment: Cell cycle arrest in human HL60 cells assessed as accumulation at G2 phase after 72 hrs by flow cytometry; assay type: functional, cell-based
[9] = biological target: DNA topoisomerase II alpha (Homo sapiens) (UniProt P11388); experiment: Inhibition of human topoisomerase II mediated DNA relaxation at 1 to 100 uM
Chain of DNA topoisomerase II alpha (Homo sapiens) (P11388 whole entry, looked up): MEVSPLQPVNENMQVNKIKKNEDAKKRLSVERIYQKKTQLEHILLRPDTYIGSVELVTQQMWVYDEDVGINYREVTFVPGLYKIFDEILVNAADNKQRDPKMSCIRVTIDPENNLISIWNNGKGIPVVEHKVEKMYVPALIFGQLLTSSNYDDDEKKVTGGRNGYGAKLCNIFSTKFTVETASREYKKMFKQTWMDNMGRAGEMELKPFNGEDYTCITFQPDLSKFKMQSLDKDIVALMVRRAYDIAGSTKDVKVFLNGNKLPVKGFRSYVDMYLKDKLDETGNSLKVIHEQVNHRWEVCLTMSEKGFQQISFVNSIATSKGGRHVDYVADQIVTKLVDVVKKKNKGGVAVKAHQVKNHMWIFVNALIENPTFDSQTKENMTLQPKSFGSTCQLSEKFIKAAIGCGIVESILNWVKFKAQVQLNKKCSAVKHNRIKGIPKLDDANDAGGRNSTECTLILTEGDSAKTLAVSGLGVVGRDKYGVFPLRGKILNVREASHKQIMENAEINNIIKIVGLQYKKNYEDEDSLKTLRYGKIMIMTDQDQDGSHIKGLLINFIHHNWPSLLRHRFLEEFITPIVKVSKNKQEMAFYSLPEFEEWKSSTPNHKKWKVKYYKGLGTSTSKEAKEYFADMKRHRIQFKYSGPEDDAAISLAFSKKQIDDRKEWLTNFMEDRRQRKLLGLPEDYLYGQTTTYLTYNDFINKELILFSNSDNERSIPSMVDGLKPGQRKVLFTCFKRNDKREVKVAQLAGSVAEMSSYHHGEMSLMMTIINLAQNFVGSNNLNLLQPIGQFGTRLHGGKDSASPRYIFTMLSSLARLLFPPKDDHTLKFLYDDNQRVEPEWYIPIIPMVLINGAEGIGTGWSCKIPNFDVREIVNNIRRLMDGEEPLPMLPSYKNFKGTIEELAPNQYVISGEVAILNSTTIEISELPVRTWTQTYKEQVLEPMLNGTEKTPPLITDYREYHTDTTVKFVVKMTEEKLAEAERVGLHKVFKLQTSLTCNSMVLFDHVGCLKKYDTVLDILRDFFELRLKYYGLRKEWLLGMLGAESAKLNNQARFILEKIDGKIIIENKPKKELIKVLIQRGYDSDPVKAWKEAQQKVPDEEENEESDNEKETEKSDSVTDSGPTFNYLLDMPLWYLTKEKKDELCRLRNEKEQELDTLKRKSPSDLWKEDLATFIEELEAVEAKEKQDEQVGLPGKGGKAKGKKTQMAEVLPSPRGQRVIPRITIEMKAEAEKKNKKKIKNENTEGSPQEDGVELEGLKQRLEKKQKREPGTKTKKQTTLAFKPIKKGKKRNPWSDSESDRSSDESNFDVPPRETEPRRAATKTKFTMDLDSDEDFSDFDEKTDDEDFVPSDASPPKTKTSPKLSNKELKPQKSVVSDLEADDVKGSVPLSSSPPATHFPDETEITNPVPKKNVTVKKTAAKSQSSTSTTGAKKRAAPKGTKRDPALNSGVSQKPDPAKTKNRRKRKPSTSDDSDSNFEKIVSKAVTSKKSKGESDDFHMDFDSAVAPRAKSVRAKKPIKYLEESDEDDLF

HL-60 [10] = experiment: Cell cycle arrest in human HL60 cells assessed as accumulation at M phase after 24 hrs by flow cytometry; assay type: functional, cell-based
A549 [11] = experiment: Cell cycle arrest in human A549 cells assessed as accumulation at early S phase after 72 hrs by flow cytometry; assay type: functional, cell-based
A549 [12] = experiment: Cell cycle arrest in human A549 cells assessed as accumulation at S phase after 24 hrs by flow cytometry; assay type: functional, cell-based
A549 [13] = experiment: Cell cycle arrest in human A549 cells assessed as accumulation at G2 phase after 24 hrs by flow cytometry; assay type: functional, cell-based
A549 [14] = experiment: Cell cycle arrest in human A549 cells assessed as accumulation at M phase after 24 hrs by flow cytometry; assay type: functional, cell-based
HL-60 [15] = experiment: Cell cycle arrest in human HL60 cells assessed as accumulation at S phase after 24 hrs by flow cytometry; assay type: functional, cell-based
HL-60 [16] = experiment: Cell cycle arrest in human HL60 cells assessed as accumulation at M phase after 72 hrs by flow cytometry; assay type: functional, cell-based
[17] = biological target: T1, DNA topoisomerase 1 (Homo sapiens) (UniProt P11387); experiment: Inhibition of human topoisomerase I mediated DNA relaxation at 1 to 100 uM
T1 sequence (whole entry): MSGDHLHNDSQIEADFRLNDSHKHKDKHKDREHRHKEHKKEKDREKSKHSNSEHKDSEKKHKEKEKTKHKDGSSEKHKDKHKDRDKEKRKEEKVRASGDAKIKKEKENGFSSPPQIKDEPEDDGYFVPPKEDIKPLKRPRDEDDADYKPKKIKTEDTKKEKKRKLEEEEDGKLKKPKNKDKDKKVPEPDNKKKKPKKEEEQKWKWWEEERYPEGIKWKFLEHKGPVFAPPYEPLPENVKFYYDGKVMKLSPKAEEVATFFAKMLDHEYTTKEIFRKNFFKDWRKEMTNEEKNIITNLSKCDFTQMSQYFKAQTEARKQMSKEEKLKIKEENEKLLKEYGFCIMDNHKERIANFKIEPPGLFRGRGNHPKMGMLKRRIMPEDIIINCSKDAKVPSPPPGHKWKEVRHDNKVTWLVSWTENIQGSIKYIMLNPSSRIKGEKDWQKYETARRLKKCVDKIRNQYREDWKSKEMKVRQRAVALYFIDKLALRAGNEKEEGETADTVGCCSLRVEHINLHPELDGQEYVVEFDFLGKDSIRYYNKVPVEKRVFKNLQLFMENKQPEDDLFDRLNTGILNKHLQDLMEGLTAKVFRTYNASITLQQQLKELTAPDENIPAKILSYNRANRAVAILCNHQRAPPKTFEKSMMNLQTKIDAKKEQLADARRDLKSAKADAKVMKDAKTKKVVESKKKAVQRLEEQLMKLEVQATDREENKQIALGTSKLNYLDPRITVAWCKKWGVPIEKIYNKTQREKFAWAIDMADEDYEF
Summary of the method: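 Relaxation of 200 ng supercoiled pBR322 DNA by purified human topoisomerase I, in 10 mM Tris-HCl pH 7.5, 7.5 mM MgCl2, 60 mM KCl. Run 30 min at 37 °C, stopped with SDS/EDTA loading buffer. Products resolved on 1.2% agarose in TBE at 0.5 V/cm for 18 h, stained with ethidium bromide, imaged under UV.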

Compound	IC50 (A549 [1]) [µM]	IC50 (HL-60 [2]) [µM]	further results
O=C(O)CCNc1c2ccccc2nc2cccc([N+](=O)[O-])c12	6	18.9	–
C[C@@H](O)[C@H](NC(=O)c1cccc2c(=O)c3ccccc3[nH]c12)C(=O)N[C@@H](CCCCNC(=O)CN)C(=O)N1CCC[C@H]1C(=O)N[C@@H](CCCNC(=N)N)C(=O)O ({Acridone(4-CO)}-TK(Gly)PR-OH)	> 100	> 100	–
Cc1ccc([N+](=O)[O-])c2c(NCCC(=O)N[C@H](C(=O)N[C@@H](CCCCNC(=O)CN)C(=O)N3CCC[C@H]3C(=O)N[C@@H](CCCNC(=N)N)C(=O)O)[C@@H](C)O)c3ccccc3nc12 ({Acridin9yl(1-NO2,4-Me)-βAla}-TK(Gly)PR-OH)	76.5	55.5	–
CC[C@H](C)[C@H](N)C(=O)NCCCC[C@H](NC(=O)[C@@H]1CCCN1C(=O)[C@H](CCCNC(=N)N)NC(=O)c1cccc2c(=O)c3ccccc3[nH]c12)C(=O)N[C@H](C(=O)O)[C@@H](C)O ({Acridone(4-CO)}-RPK(Ile)T-OH)	> 100	> 100	–
CC(C)[C@H](N)C(=O)NCCCC[C@H](NC(=O)[C@@H]1CCCN1C(=O)[C@H](CCCNC(=N)N)Nc1ccc(O)c2c1C(=O)c1ccccc1C2=O)C(=O)N[C@H](C(=O)O)[C@@H](C)O	41.5	–	–
Cc1ccc([N+](=O)[O-])c2c(NCCCC(=O)N[C@H](C(=O)N[C@@H](CCCCNC(=O)CN)C(=O)N3CCC[C@H]3C(=O)N[C@@H](CCCNC(=N)N)C(=O)O)[C@@H](C)O)c3ccccc3nc12 ({Acridin9yl(1-NO2,4-Me)-GABA}-TK(Gly)PR-OH)	3	17.2	Activity (HL-60 [3]): Active; Activity (HL-60 [4]): inactive; Activity (A549 [5]): Active; Activity (HL-60 [6]): Active; Activity (A549 [7]): Active; Activity (HL-60 [8]): Active; inhibition [9]: inactive; Activity (HL-60 [10]): Active; Activity (A549 [11]): Active; Activity (A549 [12]): Active; Activity (A549 [13]): Active; Activity (A549 [14]): Active; Activity (HL-60 [15]): Active; Activity (HL-60 [16]): Active
CC[C@H](C)[C@H](N)C(=O)NCCCC[C@H](NC(=O)[C@@H]1CCCN1C(=O)[C@H](CCCNC(=N)N)NC(=O)c1ccc([N+](=O)[O-])c2c(=O)c3ccccc3[nH]c12)C(=O)N[C@H](C(=O)O)[C@@H](C)O (X1-RPK(Ile)T-OH)	38.9	> 100	–
CC[C@H](C)[C@H](N)C(=O)NCCCC[C@H](NC(=O)[C@@H](NC(=O)c1ccc([N+](=O)[O-])c2c(=O)c3ccccc3[nH]c12)[C@@H](C)O)C(=O)N1CCC[C@H]1C(=O)N[C@@H](CCCNC(=N)N)C(=O)O (X1-TK(Ile)PR-OH)	> 100	> 100	–
Cc1ccc([N+](=O)[O-])c2c(NCCCCCC(=O)N[C@@H](CCCNC(=N)N)C(=O)N3CCC[C@H]3C(=O)N[C@@H](CCCCN)C(=O)N[C@H](C(=O)O)[C@@H](C)O)c3ccccc3nc12 ({Acridin9yl(1-NO2,4-Me)-Ahx}-RPKT-OH)	25.6	22.1	–
O=C(O)c1ccc([N+](=O)[O-])c2c(=O)c3ccccc3[nH]c12	> 100	> 100	–
C[C@@H](O)[C@H](NC(=O)[C@H](CCCCNC(=O)CN)NC(=O)[C@@H]1CCCN1C(=O)[C@H](CCCNC(=N)N)NC(=O)c1cccc2c(=O)c3ccccc3[nH]c12)C(=O)O ({Acridone(4-CO)}-RPK(Gly)T-OH)	> 100	> 100	–
Cc1ccc([N+](=O)[O-])c2c(NCCCC(=O)O)c3ccccc3nc12	17.6	15.5	Activity (HL-60 [3]): Active; Activity (HL-60 [4]): Active; Activity (A549 [5]): Active; Activity (HL-60 [6]): Active; Activity (A549 [7]): Active; Activity (HL-60 [8]): Active; inhibition [9]: inactive; Activity (HL-60 [10]): Active; Activity (A549 [11]): Active; Activity (A549 [12]): Active; Activity (A549 [13]): Active; Activity (A549 [14]): Active; Activity (HL-60 [15]): Active; Activity (HL-60 [16]): Active
O=C1CCC(=O)c2c1c(O)c1ccccc1c2O	15.8	15.8	inhibition [17]: Active
CC[C@H](C)[C@H](N)C(=O)NCCCC[C@H](NC(=O)[C@@H]1CCCN1C(=O)[C@H](CCCNC(=N)N)NC(=O)CCCCCNc1c2ccccc2nc2c(C)ccc([N+](=O)[O-])c12)C(=O)N[C@H](C(=O)O)[C@@H](C)O ({Acridin9yl(1-NO2,4-Me)-Ahx}-RPK(Ile)T-OH)	47.3	23.2	–
C[C@@H](O)[C@H](Nc1ccc(O)c2c1C(=O)c1ccccc1C2=O)C(=O)N[C@@H](CCCCN)C(=O)N1CCC[C@H]1C(=O)N[C@@H](CCCNC(=N)N)C(=O)O	14.2	32.4	inhibition [17]: Active
C[C@@H](O)[C@H](NC(=O)[C@H](CCCCNC(=O)CN)NC(=O)[C@@H]1CCCN1C(=O)[C@H](CCCNC(=N)N)NC(=O)CCNc1c2ccccc2nc2cccc([N+](=O)[O-])c12)C(=O)O ({X2-βAla}-RPK(Gly)T-OH)	33.9	71.5	–
C[C@H](N)C(=O)NCCCC[C@H](NC(=O)[C@@H]1CCCN1C(=O)[C@H](CCCNC(=N)N)Nc1ccc(O)c2c1C(=O)c1ccccc1C2=O)C(=O)N[C@H](C(=O)O)[C@@H](C)O	> 100	> 100	–
Cc1ccc([N+](=O)[O-])c2c(NCCCCCC(=O)N[C@H](C(=O)N[C@@H](CCCCN)C(=O)N3CCC[C@H]3C(=O)N[C@@H](CCCNC(=N)N)C(=O)O)[C@@H](C)O)c3ccccc3nc12 ({Acridin9yl(1-NO2,4-Me)-Ahx}-TKPR-OH)	15	13.2	–
Cc1ccc([N+](=O)[O-])c2c(NCCCCCC(=O)O)c3ccccc3nc12	18.7	17.5	–
CC[C@H](C)[C@H](N)C(=O)NCCCC[C@H](NC(=O)[C@@H](NC(=O)CCCCCNc1c2ccccc2nc2c(C)ccc([N+](=O)[O-])c12)[C@@H](C)O)C(=O)N1CCC[C@H]1C(=O)N[C@@H](CCCNC(=N)N)C(=O)O ({Acridin9yl(1-NO2,4-Me)-Ahx}-TK(Ile)PR-OH)	8.7	11.3	–
C[C@@H](O)[C@H](NC(=O)[C@H](CCCCN)NC(=O)[C@@H]1CCCN1C(=O)[C@H](CCCNC(=N)N)Nc1ccc(O)c2c1C(=O)c1ccccc1C2=O)C(=O)O	> 100	> 100	–
